Results reported in PMC9116722 (Cancer chemotherapy and pharmacology, 2022).
“Also recorded” adds a separate entry of the source.

Assay: Adverse events
Format: in vivo, human
Summary of the method: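 Patients with germline BRCA-mutated cancers, or BRCA-wildtype TNBC or platinum-refractory ovarian cancer, took oral drug continuously twice daily in 28-day cycles. There were nine dose levels from 50 to 500 mg BID under 3+3 escalation, run separately per cohort after the first DLT. Toxicities were graded by CTCAE v4.0, with DLTs assessed during cycle 1.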

## C[C@]1(c2nc3c(C(N)=O)cccc3[nH]2)CCCN1 [veliparib]
BRCAmut, DL9 500/500 mg AM/PM
  Any Grade 3 toxicity: 1 (14) number of patients (%)
  Any Grade 4 toxicity: 1 (14) number of patients (%)
  Appendicitis, Grade 3: 0 number of patients (%)
  Aspartate aminotransferase increased, Grade 3: 0 number of patients (%)
  Dehydration, Grade 3: 0 number of patients (%)
  Dyspnea, Grade 4: 1 (14) number of patients (%)
  Fatigue, Grade 3: 0 number of patients (%)
  Headache, Grade 3: 0 number of patients (%)
  Hypophosphatemia, Grade 3: 0 number of patients (%)
  Lymphocyte count decreased, Grade 3: 1 (14) number of patients (%)
  Lymphocyte count decreased, Grade 4: 0 number of patients (%)
  Nausea, Grade 3: 0 number of patients (%)
  Platelet count decreased, Grade 4: 1 (14) number of patients (%)
  Thromboembolic event, Grade 3: 0 number of patients (%)
  Thromboembolic event, Grade 4: 0 number of patients (%)
  Urinary tract infection, Grade 3: 0 number of patients (%)
BRCAmut, all dose levels
  Abdominal pain, Grade 3: 2 (3) number of patients (%)
  Alkaline phosphatase increased, Grade 3: 1 (1) number of patients (%)
  Anemia, Grade 3: 1 (1) number of patients (%)
  Anemia, Grade 4: 1 (1) number of patients (%)
  Any Grade 3/4 toxicity: 17 (24) number of patients (%)
  Any Grade 3 toxicity: 15 (21) number of patients (%)
  Any Grade 4 toxicity: 3 (4) number of patients (%)
  Appendicitis, Grade 3: 1 (1) number of patients (%)
  Aspartate aminotransferase increased, Grade 3: 1 (1) number of patients (%)
  Dehydration, Grade 3: 1 (1) number of patients (%)
  Dyspnea, Grade 4: 1 (1) number of patients (%)
  Fatigue, Grade 3: 1 (1) number of patients (%)
  Headache, Grade 3: 1 (1) number of patients (%)
  Hypophosphatemia, Grade 3: 1 (1) number of patients (%)
  Lymphocyte count decreased, Grade 3: 9 (13) number of patients (%)
  Lymphocyte count decreased, Grade 4: 1 (1) number of patients (%)
  Nausea, Grade 3: 2 (3) number of patients (%)
  Platelet count decreased, Grade 4: 1 (1) number of patients (%)
  Thromboembolic event, Grade 3: 2 (3) number of patients (%)
  Thromboembolic event, Grade 4: 1 (1) number of patients (%)
  Urinary tract infection, Grade 3: 1 (1) number of patients (%)
BRCAwt group
  grade 3/4 decreased lymphocyte count: 18%
  incidence of grade 3/4 toxicity: 29%
BRCAwt, DL1 50/50 mg AM/PM
  Any Grade 3 toxicity: 0 number of patients (%)
  Basilic vein thrombosis, Grade 3: 0 number of patients (%)
  Dyspnea, Grade 3: 0 number of patients (%)
  Fatigue, Grade 3: 0 number of patients (%)
  Hypophosphatemia, Grade 3: 0 number of patients (%)
  Lymphocyte count decreased, Grade 3: 0 number of patients (%)
BRCAwt, DL2 100/50 mg AM/PM
  Any Grade 3 toxicity: 1 (33) number of patients (%)
  Basilic vein thrombosis, Grade 3: 0 number of patients (%)
  Dyspnea, Grade 3: 0 number of patients (%)
  Fatigue, Grade 3: 0 number of patients (%)
  Hypophosphatemia, Grade 3: 0 number of patients (%)
  Lymphocyte count decreased, Grade 3: 1 (33) number of patients (%)
BRCAwt, DL3 100/100 mg AM/PM
  Any Grade 3 toxicity: 0 number of patients (%)
  Basilic vein thrombosis, Grade 3: 0 number of patients (%)
  Dyspnea, Grade 3: 0 number of patients (%)
  Fatigue, Grade 3: 0 number of patients (%)
  Hypophosphatemia, Grade 3: 0 number of patients (%)
  Lymphocyte count decreased, Grade 3: 0 number of patients (%)
BRCAwt, DL6 200/200 mg AM/PM
  Any Grade 3 toxicity: 2 (67) number of patients (%)
  Basilic vein thrombosis, Grade 3: 1 (33) number of patients (%)
  Dyspnea, Grade 3: 0 number of patients (%)
  Fatigue, Grade 3: 0 number of patients (%)
  Hypophosphatemia, Grade 3: 0 number of patients (%)
  Lymphocyte count decreased, Grade 3: 1 (33) number of patients (%)
BRCAwt, DL7 300/300 mg AM/PM
  Any Grade 3 toxicity: 0 number of patients (%)
  Basilic vein thrombosis, Grade 3: 0 number of patients (%)
  Dyspnea, Grade 3: 0 number of patients (%)
  Fatigue, Grade 3: 0 number of patients (%)
  Hypophosphatemia, Grade 3: 0 number of patients (%)
  Lymphocyte count decreased, Grade 3: 0 number of patients (%)
BRCAwt, DL8 400/400 mg AM/PM
  Any Grade 3 toxicity: 3 (43) number of patients (%)
  Basilic vein thrombosis, Grade 3: 0 number of patients (%)
  Dyspnea, Grade 3: 1 (14) number of patients (%)
  Fatigue, Grade 3: 1 (14) number of patients (%)
  Hypophosphatemia, Grade 3: 1 (14) number of patients (%)
  Lymphocyte count decreased, Grade 3: 1 (14) number of patients (%)
BRCAwt, all dose levels
  Any Grade 3 toxicity: 8 (29) number of patients (%)
  Basilic vein thrombosis, Grade 3: 1 (4) number of patients (%)
  Dyspnea, Grade 3: 1 (4) number of patients (%)
  Fatigue, Grade 3: 1 (4) number of patients (%)
  Hypophosphatemia, Grade 3: 1 (4) number of patients (%)
  Lymphocyte count decreased, Grade 3: 5 (18) number of patients (%)
DL7-DL9
  patients who came off study after non-dose limiting nausea: 6 patients
All patients
  all-grade decreased lymphocyte count (lymphopenia): 38%
  all-grade nausea: 65%
  grade 3/4 lymphopenia: 15%
  grade 3 or 4 anemia: 6%
Continuous single-agent
  overall tolerability: safe and tolerable; also recorded: well-tolerated
